From the RNAGym collection of RNA variant scans (doi:10.1126/science.aae0568) come the findings set out here.

B1: tRNA (parent)
chain: GUUCCGUUGGCGUAAUGGUAACGCGUCUCCCUCCUAAGGAGAAGACUGCGGGUUCGAGUCCCGUACGGAACG

Fewer inactive variants are shown than the library holds.

The data set covers variants of B1. Kind of data set: yeast fitness relative to wild type (ratio to wild type); higher = fitter; tRNA-Arg(CCU), competitive growth, 37 C, YPD. The method in brief: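 Start and end populations of a pooled competition were compared by 100-nucleotide paired-end sequencing of gene amplicons. The Saccharomyces cerevisiae strains carried tRNA-Arg(CCU) gene variants at the native genomic locus, synthesised with a 3% per-site mutation rate at 69 sites, and competed in YPD at 37°C for 24 hours in six parallel replicates. Darwinian fitness relative to wild type was based on the change in genotype frequencies. Genotypes required ≥ 100 starting reads, and estimates < 0.5 were set to 0.5.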
G12C G23C C49G A57U A65C: the yeast fitness was ≤ 0.5. Regarding G12C C30U C31U, the yeast fitness stood at 0.611. As for G12C G41A A65C, the yeast fitness was ≤ 0.5.

In the case of G12C C31G G51A C55G G68C, the yeast fitness was determined as 0.627. As to U13A A20G A21G A65C, the yeast fitness is ≤ 0.5. G12C G18C G58C: the yeast fitness was ≤ 0.5. In the case of U13A A40U G52U C55G it was ≤ 0.5; in that of U13A C22U U35A C60U C61A, ≤ 0.5. In the case of G12C C24G C30A A43C C60U C62A it was ≤ 0.5. In the case of G12U it was 1.04; in that of G12C C66G A69U, ≤ 0.5; in that of U13A C30U G38C C49A, ≤ 0.5. G12U A37G C66U: the yeast fitness stood at 0.614. The figure for G12C C24G A37C is ≤ 0.5; for U13A A15G C61U it is 0.564; for U13A C30U C33A U35C it is 0.558. The figure for U13A C29U A40C is 0.54; for G12C C33G C34U A36C A43G G52C C60U it is 0.608. U13A A65U A69C: the yeast fitness is ≤ 0.5.

U13A A21C C29U C66A: the yeast fitness was ≤ 0.5.

As to G12C G25A U54C, the yeast fitness is 0.635. In the case of G12C U16A G23C C29A C60A it was ≤ 0.5; in that of U13A C24U, 0.795; in that of U13A C24A, 0.624. The figure for U13A C24A C60U is ≤ 0.5.

Take G12U A36G A65C: the yeast fitness turned out to be 0.561. On to U13A C22G C24G A36U A40C A45G C66A, for which the yeast fitness is ≤ 0.5. In the case of G12C C24G C27U A43U A69U it was 0.625; in that of G12C C24G U53C C60G, ≤ 0.5; in that of G12C G17A C46G, 0.584. Regarding G12C C46U G51C U64A, the yeast fitness was ≤ 0.5. For U13A A15G G48A A65G, the yeast fitness amounted to 0.581.

On to G12C C31G C33G U35C, for which the yeast fitness was determined as 0.515. In the case of U13A A15U G17C C61A it was ≤ 0.5; in that of G12C U16A C60G C61U G63A G68A, ≤ 0.5; in that of G12C C30U U59A, ≤ 0.5. For G12C C24U C30U C60A, the yeast fitness was ≤ 0.5. The figure for G12C G56C G58C is ≤ 0.5; for U13A A14C G18A G44A C66G it is ≤ 0.5. In the case of U13A A14G C30G it was ≤ 0.5; in that of U13A A20C C46U, 0.844. In the case of U13A A45C G48A it was 1.26. G12C U28A A37G G38A A45U A70G: the yeast fitness was ≤ 0.5. Regarding U13A A36U A45U G52C A57U, the yeast fitness was ≤ 0.5. The figure for U13A C22G C24A G39C A43C G44C U47C C61U is ≤ 0.5; for U13A A21C G44A it is ≤ 0.5; for U13A A15G C29A C61G it is ≤ 0.5. Turning to U13A A42C A70U, the yeast fitness was found to be 0.671. In the case of U13A A15C A45G C55U C61G it was ≤ 0.5; in that of U13A A57G A69C, 0.503.

For the variant G12C C33U G50C A70U, the yeast fitness turned out to be 0.509. In the case of G12C U28A G56A A57C it was ≤ 0.5; in that of G12C G17A U28A C49A, ≤ 0.5. In the case of G12C G18A, the yeast fitness came to 0.823. The figure for U13A A20G A36C G41C C61U is 0.62. In the case of G12C C61A A65U it was ≤ 0.5. The figure for G12C C27U C33A A45C U54A is ≤ 0.5; for G12C C31U U59A it is 0.6. As to G12C G48A A69U, the yeast fitness was found to be 0.836. In the case of G12C C29A A45U C62U it was ≤ 0.5. Regarding U13A C29A C31G, the yeast fitness amounted to 0.524.

Take G12C U19G G25A C49U U59A U64A: the yeast fitness was ≤ 0.5. G12C U35C A37G G38A A45U A70G: the yeast fitness is ≤ 0.5. In the case of G12C C61G C62U, the yeast fitness is 0.605. Take U13A C22U C46U: the yeast fitness turned out to be 1.06.

Take G12C C33G A37G A40C C49G: the yeast fitness was ≤ 0.5.

As for U13A C24G G25A G39C A40C G51C, the yeast fitness was 0.745. The figure for U13A C24U G41U U47C is ≤ 0.5; for U13A C24U C55A G58C it is ≤ 0.5; for U13A A14G it is 0.843. G12C C27U G39A: the yeast fitness was ≤ 0.5. The figure for U13A A14U A40C is 0.556; for G12C G48C G52C it is ≤ 0.5.

Regarding U13A A21G C60G C66G, the yeast fitness was found to be 0.756.

On to G12C G17A C46G C49U, for which the yeast fitness was ≤ 0.5.

Take G12C U16A C27G A36G C46U C61U G68A: the yeast fitness is ≤ 0.5. Regarding G12C C34A A70U, the yeast fitness was ≤ 0.5.

On to G12C C22U C60U G68C, for which the yeast fitness is ≤ 0.5.

U13A A57G: the yeast fitness came out at 0.792. With G12C G41C, the yeast fitness was found to be 0.748. The figure for U13A A37G G41C is ≤ 0.5. In the case of G12C U26A C33A C34G it was 0.55. G12C G52A: the yeast fitness was 0.745.

G12C G52C: the yeast fitness worked out at 0.563. The figure for G12C C33G A37G A40C C49G G67C is 0.539; for G12C G48C it is 0.787; for G12C G48A it is 1.01. The figure for G12C C22U U54C A65U is 0.531; for G12C U16A C24G G48C it is ≤ 0.5. In the case of U13A A15G C31G G58C it was ≤ 0.5; in that of G12C U28C C49U U59A, ≤ 0.5; in that of U13A C24U U59C, 0.55. In the case of U13A C27G U28A A65U A70U, the yeast fitness is 0.543. The figure for U13A C30U G58C is ≤ 0.5. The figure for G12C C30G C62A is ≤ 0.5. The figure for G12C C61A C62A is ≤ 0.5. Consider G12C G17C C22A U32A C34A A65C, for which the yeast fitness is ≤ 0.5. In the case of G12C U35A it was 0.774. In the case of G12C U35G it was 0.677; in that of G12C U35C, 0.691. The figure for U13A C30G U54C is ≤ 0.5. Consider U13A A21C U54G, for which the yeast fitness amounted to 0.557. In the case of U13A C24A G51A C61A A69U it was ≤ 0.5; in that of G12C U16A C49G, 0.593; in that of U13A A45G G67U, 0.629. The figure for G12C C30U A36C A40U is ≤ 0.5; for G12C C22U C27A C49U it is ≤ 0.5; for G12C C24G C49G it is ≤ 0.5. For U13A C27G U32C A45G U64A, the yeast fitness was ≤ 0.5.

As to G12C G17A C49A G56A, the yeast fitness is ≤ 0.5.

Consider G12C C30G A42U, for which the yeast fitness was ≤ 0.5.

With U13A C22U G51A C62G G63C C66G A69U, the yeast fitness was ≤ 0.5. In the case of U13A A15C C33G G52A it was ≤ 0.5; in that of U13A C29G G48C, ≤ 0.5; in that of U13A A20U C31G C34U G67U, ≤ 0.5. In the case of U13A A21C A37G A42G it was ≤ 0.5; in that of G12C U16A C27G A36G C46U C61U C62A G68A, ≤ 0.5. The figure for G12C C33G G44C is 0.572.

With U13A A40G A57U G68A, the yeast fitness was 0.524. In the case of G12C U64C it was 0.916; in that of U13A C22G G25C C27U C30G C55A A69U, 0.572; in that of G12C G39A, 0.75. With G12C C66G, the yeast fitness was 0.657. The figure for G12C C66U is 0.743; for U13A A20G C24U U35C G58C it is 0.632.

Consider U13A A14C C22A G48C G67U, for which the yeast fitness is ≤ 0.5.

For G12C U13G C33U C55U G56A, the yeast fitness was ≤ 0.5.

With U13A A21U C22G C31A, the yeast fitness was found to be 0.701. The figure for G12C G17A C49U U59C is ≤ 0.5; for G12C U28G A37G G41A G48A A65U C66U it is ≤ 0.5; for U13A C22U A57U it is ≤ 0.5.

Take U13A A20U C24U A37G U59G: the yeast fitness was ≤ 0.5. The figure for G12C U35G A69C is 0.571. In the case of G12C G25A U35C it was 0.552; in that of G12C G18C G41A A43G G48A, ≤ 0.5. The figure for G12C C62G A65C is ≤ 0.5. In the case of G12C U13A G18C U32A G52A, the yeast fitness was ≤ 0.5. As to U13A A14U C22G A45U, the yeast fitness came out at 0.507. The figure for G12C C34A G44C is ≤ 0.5; for U13A C22G C31G it is 0.547. As for U13A A20C C22G, the yeast fitness is ≤ 0.5. The figure for U13A A45C C60A is ≤ 0.5; for G12C U47G it is 0.602. The figure for G12C U47A is 0.596. Turning to U13A A45G G50C C60A A69C, the yeast fitness is 0.821.

Consider U13A A14G A37C G50C G51C, for which the yeast fitness came out at 0.566. The figure for U13A C24U C30A C60U is ≤ 0.5; for G12C C30G A45U A69U it is ≤ 0.5.

For the variant G12C U32G, the yeast fitness stood at 0.689. In the case of G12U C24A G44A A65U it was ≤ 0.5; in that of G12C U28G A37G G41A G48A G67C, ≤ 0.5; in that of U13A A15G A21C C22G C30G A37U, 0.636. Take U13A A20C C33A G39A: the yeast fitness was ≤ 0.5. In the case of G12C U35A G41C it was ≤ 0.5; in that of U13A A37U G41C U59C, ≤ 0.5; in that of G12U A36G A69U, 0.733. In the case of U13A C27U G44C it was 0.637; in that of G12C C22G C29A A43G, ≤ 0.5; in that of U13A C22G C31G C61A G67A, ≤ 0.5. In the case of U13A A57C C66G it was ≤ 0.5; in that of U13A A15U U16A A36U G44C G56A, ≤ 0.5. Consider G12C C24A, for which the yeast fitness came out at 0.685. The figure for G12C G39A G68C is ≤ 0.5. The figure for G12C C60G is 0.641; for G12C C60U it is 0.726.

On to G12C G25A A45C, for which the yeast fitness came to 0.543. Take G12C U16C: the yeast fitness amounted to 0.771.
